Screening data as filed in PubChem BioAssay.
hERG protect: hERG rescue from dofetilide block, primary screen, cell-based, CHO-hERG, FluxOR thallium flux, dofetilide IC70; 310,000 tested, 0.51% active; activation (rescue from dofetilide block), less the hit threshold, % at 10 µM; dofetilide IC70 present; Voltage-gated inwardly rectifying potassium channel KCNH2 (Homo sapiens), Q12809;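 active means activation above the mean of controls blocked by dofetilide plus 5 SD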;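 further: thallium influx through hERG after potassium depolarization seen as dye fluorescence rise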
KCNK3 block: human KCNK3 channel inhibitors, primary screen, CHO cells, FluxOR thallium flux, B-score; Potassium channel subfamily K member 3 (Homo sapiens), O14649; FluxOR fluorescence; stronger effect = lower value; B-score at 10 µM; 340,000 tested, 0.84% active;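 active means B-score under library mean minus 4 SD, starting fluorescence ratio at most library mean plus 5 SD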;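 further: more negative B-score means stronger inhibition of thallium flux through KCNK3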
Target sequence (O14649 whole entry, looked up): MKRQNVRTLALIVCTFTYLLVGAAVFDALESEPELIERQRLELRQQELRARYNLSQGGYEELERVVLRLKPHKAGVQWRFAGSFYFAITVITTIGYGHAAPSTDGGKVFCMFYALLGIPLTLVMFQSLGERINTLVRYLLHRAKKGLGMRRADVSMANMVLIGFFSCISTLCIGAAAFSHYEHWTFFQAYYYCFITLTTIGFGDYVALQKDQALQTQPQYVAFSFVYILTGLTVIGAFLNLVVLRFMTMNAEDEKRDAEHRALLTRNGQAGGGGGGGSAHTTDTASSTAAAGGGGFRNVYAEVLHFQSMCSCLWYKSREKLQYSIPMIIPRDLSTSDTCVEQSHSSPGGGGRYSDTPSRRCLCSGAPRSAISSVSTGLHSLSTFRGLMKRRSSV
Kir21 block: inhibitors of mouse Kir2.1 inward-rectifier potassium channel | B-score at 10 µM | Inward rectifier potassium channel 2 (Mus musculus), P35561 | 310,000 tested, 0.85% active | HEK293-Kir2.1, FluxOR thallium flux fluorescence; stronger effect = lower value;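 active means fluorescence ratio B-score at or below minus 3 SD of library scores, with starting-brightness B-score within 2 SD, cut at about -4.2 in these data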;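 further: channel flux triggered by added potassium and thallium sulfate stimulus; B-score of peak minus minimum fluorescence over baseline after thallium stimulus; more negative B-score means stronger Kir2.1 block with less thallium influx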
KCNQ1 inh: inhibitors of human KCNQ1 channel, primary screen, cell-based, thallium flux, high-throughput | 310,000 tested, 1.3% active | B-score at 10 µM | CHO-K1 KCNQ1, FluxOR thallium flux fluorescence; stronger effect = higher value | Potassium voltage-gated channel subfamily KQT member 1 (Homo sapiens), P51787 | AID 2642, 2010;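 active means compounds whose thallium flux B-score, printed positive for inhibition, exceeds three library SD while starting fluorescence stays within three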;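 further: channel opened by potassium depolarization with thallium stimulus after 20 min compound exposure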
KCNQ1 act: potentiators or activators of KCNQ1 channel, primary screen, cell-based, thallium flux, high-throughput | AID 2648, 2010 | B-score at 10 µM | Potassium voltage-gated channel subfamily KQT member 1 (Homo sapiens), P51787 | 310,000 tested, 0.35% active | CHO-K1 KCNQ1, thallium flux FluxOR fluorescence; stronger effect = higher value;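 active means fluorescence ratio B-score, a plate-corrected score, at least three library SD, with initial intensity B-score within 5 SD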
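assay system = CHO-K1 cells stably expressing KCNQ1 | medium = assay buffer, equal DMSO in all wells | timing = 37 °C overnight plating, 90-min dark dye load, 20-min compound pretreatment | measured by = kinetic FluxOR thallium fluorescence, 10-s 1-Hz baseline, 110-s post-stimulus read | measure = fluorescence change relative to baseline, converted to B score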
KCNK9 block: KCNK9 potassium channel inhibitors, primary screen, HEK293 cells, thallium flux. Potassium channel subfamily K member 9 (Homo sapiens), Q9NPC2. FluxOR thallium flux fluorescence; stronger effect = lower value. B-score at 10 µM. 310,000 tested, 1.2% active. AID 488922, 2010;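 active means ratio B-score over 3 SD below the library mean, with starting fluorescence within 5 SD of its mean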;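 further: negative B-score means less thallium flux so channel inhibition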
Target sequence (Q9NPC2 whole entry, looked up): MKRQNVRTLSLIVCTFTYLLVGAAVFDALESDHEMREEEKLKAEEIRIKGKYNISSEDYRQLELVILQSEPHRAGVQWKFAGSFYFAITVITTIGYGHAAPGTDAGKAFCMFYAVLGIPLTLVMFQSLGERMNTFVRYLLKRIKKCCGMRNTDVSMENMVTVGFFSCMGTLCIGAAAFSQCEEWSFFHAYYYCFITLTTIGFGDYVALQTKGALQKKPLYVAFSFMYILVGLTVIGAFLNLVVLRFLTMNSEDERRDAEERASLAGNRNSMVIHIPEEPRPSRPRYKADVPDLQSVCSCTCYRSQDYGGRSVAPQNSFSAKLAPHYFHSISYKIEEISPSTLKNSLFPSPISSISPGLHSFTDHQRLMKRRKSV
KCNQ1 inh valid: KCNQ1 potassium channel inhibitors, confirmation, cell-based, Tl flux, duplicate. inhibition, % at 10 µM. KCNQ1 cell line, FluxOR thallium flux fluorescence. 1,600 tested, 93% active. AID 588353, 2011. shares compounds with KCNQ1 inh;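 active means primary screen active, with duplicate mean exceeding buffer control mean plus 3 SD of buffer wells, cut at about 28% in these data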;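 further: 0% = buffer control ratio and 100% = XE991 inhibitor control ratio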
CHO Tl flux: thallium flux effects in parental CHO cells, counter-screen for KCNQ1 inhibitor project, cell-based, Tl flux. AID 588366, 2011. 1,600 tested, 21% active. shares compounds with KCNQ1 inh. fluorescence ratio (Tl flux) at 10 µM. parental CHO-K1, FluxOR thallium flux fluorescence ratio; stronger effect = lower value; zero means no signal rise above baseline;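 active means mean of duplicate thallium-flux fluorescence ratios in parental host cells more than 5 SD below the buffer control mean, cut at about 0.38 in these data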;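 further: ratio is peak minus minimum fluorescence divided by baseline fluorescence; actives read low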
KCNQ1 ephys val: KCNQ1 channel inhibitors, confirmation, orthogonal assay, cell-based, automated electrophysiology. shares compounds with KCNQ1 inh. KCNQ1-CHO cells, automated patch clamp current. calls only at 10 µM. 490 tested, 20% active. AID 624120, 2012;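 active means KCNQ1 current drop exceeding 3 SD of negative control wells, seen in both duplicate runs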;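 further: steady state current during a 2 s step from -80 to +40 mV; negative values mean current inhibition and positive values mean potentiation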
KCNQ2 spec: KCNQ2 channel inhibition, selectivity assay for KCNQ1 inhibitor project, cell-based; inhibition, % at 10 µM; KCNQ2 cells, FluxOR thallium flux fluorescence; shares compounds with KCNQ1 inh; 1,600 tested, 71% active;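 active means mean percent inhibition of the KCNQ2 thallium signal more than 5 SD above the buffer-only control wells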;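 further: KCNQ2 expressed in CHO cells; 0% = buffer control wells and 100% = XE-991 inhibitor control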
KCNQ1-KCNE1 inh: KCNQ1/KCNE1 channel inhibition, selectivity assay for KCNQ1 inhibitor project, CHO-K1 cells, thallium flux, FluxOR. AID 652147, 2013. 1,600 tested, 77% active. FluxOR thallium flux fluorescence. shares compounds with KCNQ1 inh. inhibition, % at 10 µM;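 active means mean percent inhibition of duplicate wells above the buffer-only control mean plus 3 SD of those controls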;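 further: 0% = buffer only wells and 100% = XE-991 inhibitor control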
KCNK9 inh conf: KCNK9 potassium channel inhibitors, confirmation, HEK293 cells, thallium flux, duplicate; FluxOR thallium flux fluorescence; inhibition, % at 10 µM; 4,900 tested, 43% active; AID 492992, 2010; shares compounds with KCNK9 block;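 active means thallium signal inhibited by more than 5 SD of the compound-free buffer control wells, on both duplicate plates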;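 further: 0% = assay buffer control wells without compound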
Kir2-1 spec: mouse Kir2.1 channel inhibition, confirmation, selectivity assay for KCNK9 modulator project, cell-based, HEK293, thallium flux | shares compounds with KCNK9 block | Kir2.1 cells, FluxOR thallium flux fluorescence | inhibition, % at 10 µM | 4,900 tested, 4% active | AID 492993, 2010;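 active means thallium signal drop more than 5 SD beyond the mean of the no-compound control wells, seen in both duplicate plates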;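 further: signal is fluorescence rise after thallium addition divided by baseline fluorescence; plate controls were assay buffer only for no effect and full block by chlorpromazine control for full effect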
KCNK9 uninduced: thallium flux in non-induced HEK293 cells, confirmation, counter-screen for KCNK9 inhibitor project, cell-based, second counter screen, non-induced KCNK9-HEK293; FluxOR thallium flux; shares compounds with KCNK9 block; AID 492997, 2010; 4,900 tested, 40% active; inhibition, % at 10 µM;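 active means thallium signal drop beyond 5 SD of the untreated control mean, on both duplicate plates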;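 further: plate controls were buffer only IC0 wells for no effect and SID17386958 at its maximal inhibitory level for full effect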
The depositor's hits bear a star; i = inactive; . = no result shown; + = active, no number. An excerpt weighted towards active compounds, which were near 3.7% of everything screened.

SMILES	hERG protect	KCNK3 block	Kir21 block	KCNQ1 inh	KCNQ1 act	KCNK9 block	KCNQ1 inh valid	CHO Tl flux	KCNQ2 spec	KCNQ1-KCNE1 inh	others
CN(Cc1ccc(F)cc1)C(=O)c1ccc(NC(=O)CC2SC(N3CCCC3)=NC2=O)cc1 (centres undefined)	-5	i	-1.6	i	i	i	.	.	.	.
COc1ccccc1N1CCN(CC(O)COCCOc2ccc(Br)cc2)CC1 (centres undefined)	-11	i	-1.6	i	i	i	.	.	.	.
CC(C)c1ccc(NC(=O)c2sccc2-n2cccc2)cc1	-4	i	0.79	6*	i	-11*	128*	0.4	114%*	178%*	KCNQ1 ephys val=+;KCNK9 inh conf=46%*;Kir2-1 spec=i;KCNK9 uninduced=44%*
CN1/C(=C\C=C(C#N)C#N)C(C)(C)c2ccccc21	-10	i	-0.54	26*	i	i	+	0.015*	i	i
Cc1ccc2cc(CN(Cc3ccc(F)cc3)Cc3nnnn3C3CCCC3)c(=O)[nH]c2c1	-3	i	0.29	i	i	i	.	.	.	.
CCOC(=O)C1CCN(c2ncnc3c2c(-c2ccccc2)cn3-c2ccccc2)CC1	-22	i	2.4	9*	i	i	138*	0.4	104%*	+	KCNQ1 ephys val=i
O=C(N1CCOCC1)N1CCc2ccccc21	-7	i	0.83	i	i	i	.	.	.	.
CC1CCN(c2ccccc2NC(=O)c2ccc(C#N)cc2F)CC1	-8	i	-0.11	i	i	i	.	.	.	.
CN(C(=O)c1cccc(NC(=O)Cc2ccc(NC(=O)C3CCCN(S(=O)(=O)c4cccc([N+](=O)[O-])c4)C3)cc2)c1)C1CCCC1 (centres undefined)	.	i	.	.	.	.	.	.	.	.
O=C(Nc1ccc(Cl)c(Cl)c1)Nc1ccccc1NS(=O)(=O)c1cccs1	-29	i	-0.13	18*	i	-13*	114*	0.43	77%*	43%*	KCNQ1 ephys val=i;KCNK9 inh conf=44%*;Kir2-1 spec=i;KCNK9 uninduced=i
CC1CCN(S(=O)(=O)c2nnc(NC(=O)c3cccc(Cl)c3)s2)CC1	-6	i	-1.4	9*	i	i	32*	0.51	i	i
CN1/C(=C\C(=O)Nc2cccc(Cl)c2)C(C)(C)c2ccccc21	-14	i	0.41	9*	i	-8.2*	120*	0.39	125%*	169%*	KCNQ1 ephys val=i;KCNK9 inh conf=45%*;Kir2-1 spec=i;KCNK9 uninduced=34%*
Cc1cccc(N2CCN(Cc3nc(-c4ccc(F)cc4F)oc3C)CC2)n1	-23	i	-2.8	i	i	i	.	.	.	.	KCNK9 inh conf=i;Kir2-1 spec=i;KCNK9 uninduced=i
CCCN(CC(=O)Nc1cc(Cl)cc(Cl)c1)CC(=O)Nc1ccc(F)c(F)c1F	-10	i	2.5	6*	i	-13*	132*	0.33*	119%*	159%*	KCNK9 inh conf=55%*;Kir2-1 spec=i;KCNK9 uninduced=46%*
O=S(=O)(c1ccc(Cl)s1)N1CCC(Cc2ccccc2)CC1	-13	i	0.31	6*	i	i	72*	0.43	114%*	56%*	KCNK9 inh conf=i;Kir2-1 spec=i;KCNK9 uninduced=i
CC1Cc2nc(SCC(=O)Nc3ccc4c(c3)OCO4)n(CCc3ccccc3)c(=O)c2S1 (centres undefined)	-10	i	-1.9	i	i	-12*	.	.	.	.	KCNK9 inh conf=58%*;Kir2-1 spec=i;KCNK9 uninduced=i
Clc1cccc(-c2cc3nc4c(c(N5CCN(c6cnccn6)CC5)n3n2)CCCC4)c1	-18	-8.8*	1.9	8*	i	-13*	100*	0.39	119%*	162%*	KCNQ1 ephys val=i;KCNK9 inh conf=46%*;Kir2-1 spec=i;KCNK9 uninduced=36%*
COc1ccc(-c2cc(=NC(CC(C)C)C(=O)O)c3cc(C)ccc3o2)cc1 (centres undefined)	-16	i	-0.3	9*	i	i	70*	0.45	i	54%*
Cc1nc(N2CCOCC2)sc1C=O	-9	i	0.86	i	i	i	.	.	.	.
Cc1cc(NC(=S)Nc2cccnc2)ccc1Br	-24	i	-0.05	10*	i	i	67*	0.49	i	i
O=C(C[n+]1ccc2ccccc2c1)c1ccc(NC(=O)c2ccccc2)cc1	-13	i	-0.85	i	i	i	.	.	.	.
CCN1C(c2ccccc2)C(C)C(=O)C(C)C1c1ccccc1 (centres undefined)	-11	i	-1.2	8*	i	i	120*	0.42	89%*	128%*	KCNQ1 ephys val=i;KCNK9 inh conf=i;Kir2-1 spec=i;KCNK9 uninduced=i
COC(=O)C(CCSC)NS(=O)(=O)c1ccc(Cl)cc1 (centres undefined)	-11	i	-0.76	i	i	i	.	.	.	.
O=C(Nc1ccc(N2CCOCC2)cc1)c1cc2c(s1)CCCCC2	-7	i	1.5	i	i	i	.	.	.	.
CCCCn1c(SCC(N)=O)nc2c(sc3ccccc32)c1=O	-6	i	2.1	i	i	i	.	.	.	.
